Screening results from PubChem.
M5 antag: human M5 muscarinic receptor antagonists, primary screen, CHO cells, Fluo-8 calcium fluorescence; inhibition, % at 3 µM; Muscarinic acetylcholine receptor M5 (Homo sapiens), P08912; AID 624040, 2012; 360,000 tested, 0.59% active; CHO-hM5 cells, ACh EC80;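 active = inhibition above a per-plate cutoff, the mean of that plate's test compounds plus 3 SD, cut at about 27% in these data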;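 note: 0% = acetylcholine EC80 with DMSO and 100% = DMSO without agonist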
Target sequence (P08912 whole entry, looked up): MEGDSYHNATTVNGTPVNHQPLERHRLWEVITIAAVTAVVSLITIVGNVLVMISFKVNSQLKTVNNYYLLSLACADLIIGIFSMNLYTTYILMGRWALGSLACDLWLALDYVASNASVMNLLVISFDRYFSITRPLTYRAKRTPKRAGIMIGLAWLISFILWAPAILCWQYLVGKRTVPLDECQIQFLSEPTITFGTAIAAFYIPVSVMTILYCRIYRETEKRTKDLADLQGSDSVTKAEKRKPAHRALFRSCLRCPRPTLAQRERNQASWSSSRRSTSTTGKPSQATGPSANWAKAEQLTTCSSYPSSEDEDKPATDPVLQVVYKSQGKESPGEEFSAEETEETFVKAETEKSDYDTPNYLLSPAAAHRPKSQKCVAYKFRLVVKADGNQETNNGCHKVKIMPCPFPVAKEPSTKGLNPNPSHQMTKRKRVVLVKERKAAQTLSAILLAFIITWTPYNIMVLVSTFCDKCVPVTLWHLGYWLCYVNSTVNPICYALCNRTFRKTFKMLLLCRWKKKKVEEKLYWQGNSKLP
M4 ag: human M4 muscarinic receptor agonists, primary screen, CHO-K1 cells, Fluo-8 calcium fluorescence; Muscarinic acetylcholine receptor M4 (Homo sapiens), P08173; CHO-K1 hM4/Gqi5; vehicle 0%, full acetylcholine response 100%; activation, % at 3 µM; 360,000 tested, 0.14% active;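 active = activation above the run mean over all test wells plus 3 SD, cut at about 32% in these data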;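 note: peak over basal fluorescence ratio per well then scaled between controls; 0% = DMSO wells and 100% = acetylcholine at EC100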
CHRM5 PAM: human M5 muscarinic receptor positive allosteric modulators, primary screen, CHO-K1 cells, Fluo-8 calcium fluorescence. AID 624038, 2012. activation, % at 3 µM. Muscarinic acetylcholine receptor M5 (Homo sapiens), P08912. 360,000 tested, 0.3% active. CHO-K1 hM5, ACh EC20 PAM; 0% = ACh EC20, 100% = ACh EC100;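 active = activation above the run cutoff, the mean activation of all test compounds plus 3 SD, cut at about 18% in these data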
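System: CHO-K1 hM5 cells. Reagent: acetylcholine, EC20 level. Compound dosing: single dose, 3 µM nominal final test concentration. Timing: Post-acetylcholine fluorescence recording 140 s. Detection: Fluo-8 calcium fluorescence. Read-out: % activation, ACh-normalized. Benchmarks: ACh EC20 and EC100 wells. Repeats: singlicate, one well per test compound.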
M5 ag: human M5 muscarinic receptor agonists, primary screen, CHO-K1 cells, Fluo-8 calcium fluorescence. Muscarinic acetylcholine receptor M5 (Homo sapiens), P08912. CHO-K1 hM5 cells; 0% DMSO wells, 100% maximal acetylcholine response. activation, % at 3 µM. 360,000 tested, 0.19% active;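 active = activation above the run's mean over test compounds plus 3 SD, cut at about 23% in these data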;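 note: signal is peak over basal fluorescence ratio across the kinetic read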
CHRM4 antagonist: human M4 muscarinic receptor antagonists, primary screen, CHO cells, Fluo-8 calcium fluorescence; CHO-hM4 cells, ACh EC80; 360,000 tested, 0.73% active; inhibition, % at 3 µM; AID 624125, 2012; Muscarinic acetylcholine receptor M4 (Homo sapiens), P08173;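 active = inhibition above its plate's cutoff, the mean inhibition of sample wells plus 3 SD, cut at about 27% in these data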;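 note: 0% = acetylcholine EC80 with DMSO and 100% = DMSO without agonist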
CHRM4 PAM: human M4 muscarinic receptor positive allosteric modulators, primary screen, CHO-K1 cells, Fluo-8 calcium fluorescence. Muscarinic acetylcholine receptor M4 (Homo sapiens), P08173. CHO-K1 hM4/Gqi5, ACh EC20; 0% = ACh EC20, 100% = maximal ACh. activation, % at 3 µM. 360,000 tested, 0.4% active. AID 624126, 2012;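 active = activation above its plate's cutoff, the mean activation of sample wells plus 3 SD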
* = called active by the depositor. Sampled rows, rich in hits. Any-hit rate of the full collection: about 1.8%.

SMILES	M5 antag	M4 ag	CHRM5 PAM	M5 ag	CHRM4 antagonist	CHRM4 PAM
CCC1(c2ccc(F)cc2)NC(=O)N(CC(=O)N2CCc3ccccc32)C1=O (configuration not stated)	-1	32	-8	38*	-10	-2
COc1c(Cl)cccc1-c1cn2ccc(C)cc2n1	14	0	-8	-3	-11	9
CCN(CC)CCCNC(=O)C1c2ccccc2Oc2ccccc21	28*	1	-35	-12	16	-12
COc1ccc(N2C(=O)CSC2c2ccc(F)c(F)c2)cc1 (configuration not stated)	4	1	-7	-9	12	-9
CC[C@@]12C(=O)N(c3cccc(Cl)c3)C(=O)N1[C@H](c1ccc(Br)cc1)[C@@H]1C(=O)N(C(C)(C)C)C(=O)[C@@H]12	3	3	4	-1	-10	28*
[N-]=[N+]=NC(c1ccccc1)C(NC(=O)c1cc(C(F)(F)F)cc(C(F)(F)F)c1)c1ccccc1 (configuration not stated)	11	18	-17	0	31*	-13
Cc1csc(NC(=O)CSc2nnc(Cn3c(=O)sc4ccccc43)n2-c2ccccc2)n1	6	4	-6	3	-5	29*
O=C(Nc1cccc(Cl)c1)Nc1ccc(Br)cc1F	16	7	-14	1	25	-16
Cc1ccc(C)c(N2CCN(CCCNC(=O)Cn3cc4c(n3)CCCCC4)CC2)c1	4	-3	-10	-1	100*	-19
CCc1cccc2c1Sc1ccccc1CC2N1CCNCC1 (configuration not stated)	4	8	-15	-18	24	-40
COC(=O)c1csc(S(=O)(=O)N2CCOCC2)c1OC	6	1	-4	-3	-10	9
Cn1c(=O)cc(SCC(=O)NCCC2=CCCCC2)c2ccc(Cl)cc21	3	0	1	-3	1	1
CCOC(=O)C(NC(=O)CC)(Nc1cc(C)on1)C(F)(F)F (configuration not stated)	-7	1	6	-3	-8	34*
Cc1cc(C)c(OCCCCN2CCNCC2)c(C)c1	-4	0	5	1	30*	-12
COc1cc(-n2c(=O)c3ccccc3n(Cc3cccc(F)c3)c2=O)cc(OC)c1OC	-17	0	8	0	1	-6
O=C(NCc1ccc(F)cc1)C1CCN(S(=O)(=O)c2ccc(Br)s2)CC1	11	10	-7	-1	-2	-4
CNc1nc(NCCOc2ccccc2)c2sccc2n1	0	30	-10	8	-14	-8
O=C(CN1C(=O)c2ccccc2C1=O)Nc1cccc(S(=O)(=O)Nc2ccccc2Cl)c1	-2	4	2	2	-2	25*
O=[N+]([O-])c1ccc(NC(=S)NCCc2ccc(Cl)cc2)cc1	27*	7	-17	3	25	-19
COc1ccc(C2NCCc3c2[nH]c2ccccc32)cc1CSc1nc2ccccc2s1 (configuration not stated)	4	9	-4	-3	32*	-12
CCCC1N2CC3([N+](=O)[O-])CN1CC([N+](=O)[O-])(C2)C3(C)C (configuration not stated)	6	1	0	1	-1	20*
FC(F)C(F)(F)c1cc(-c2ccc(Cl)cc2)n[nH]1	9	9	-9	17	28*	-13
Cc1cc(C)c2sc(NNC(=O)C3COc4ccccc4O3)nc2c1 (configuration not stated)	-3	0	2	0	-18	16*
Cc1cc(C)n(-c2ccc([N+](=O)[O-])cc2)n1	-10	0	2	-8	-25	1
N#C/C(=C/c1ccc(N2CCCCCC2)o1)c1ccc(Cl)cc1	2	3	7	6	27*	-12
